Laboratory results reported in ChEMBL document CHEMBL1122396, “Antagonists of slow-reacting substance of anaphylaxis. 1. Pyrido[2,1-b]quinazolinecarboxylic acid derivatives” (J Med Chem, 1983).
Where a name gives a salt, the structure may show the parent alone.

Columns and labels:
[1] = species: Cavia porcellus; assay: Ability to prevent constrictions induced by SRS-A (slow reacting substance of anaphylaxis) in guinea pig ileum at a concentration of 1x 10E-5 M; format: functional
[2] = species: Cavia porcellus; assay: Ability to prevent constrictions induced by SRS-A (slow reacting substance of anaphylaxis) in guinea pig ileum; format: functional
Procedure, shortened: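 Ileum segments (1.5 cm) from 200–250 g guinea pigs are held in Tyrode's solution with 10^-6 M atropine sulfate and 10^-6 M pyrilamine maleate, at 37 °C, aerated with 95% O2/5% CO2. SRS-A comes from egg albumin challenge of chopped lung from actively sensitized guinea pigs, dosed to give 50% of maximal isotonic contraction. Compound is added 3 min before challenge. Three concentrations (10–90% inhibition) are run in duplicate, and IC50 is taken from the log dose-response curve.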

Row | IC50 [2] | Structure (SMILES) | inhibition at 10 µM [1]
1 | 10000 nM | CCN(CC)CC(C)OC(=O)c1ccc2nc3ccc(C(C)C)cc3c(=O)n2c1 (stereo not drawn) | –
2 | 10000 nM | CCC(C)c1ccc2nc3ccc(C(=O)NCCN(CC)CC)cn3c(=O)c2c1 (stereo not drawn) | –
3 | 10000 nM | CCN(CC)CCNC(=O)c1ccc2nc3ccc(C(C)(C)C)cc3c(=O)n2c1 | –
4 | 4000 nM | CCN(CC)CCOC(=O)c1ccc2nc3ccc(C(C)C)cc3c(=O)n2c1 | –
5 | 1000 nM | CC(C)c1ccc2nc3ccc(C(=O)NCCN4CCN(c5ccccc5)CC4)cn3c(=O)c2c1 | –
6 | 1000 nM | CCN(CC)CCNC(=O)c1ccc2nc3ccc(CC(C)C)cc3c(=O)n2c1 | –
7 | 35 nM | CCCc1c(OCC(O)COc2ccc3c(=O)cc(C(=O)O)oc3c2CCC)ccc(C(C)=O)c1O (stereo not drawn) [FPL-55712 SODIUM SALT] | –
8 | 1000 nM | CC(C)c1ccc2nc3ccc(C(=O)NCCN4CCC(c5ccccc5)CC4)cn3c(=O)c2c1 | –
9 | 2500 nM | CC(C)c1ccc2nc3ccc(C(=O)NCCNc4ccccc4)cn3c(=O)c2c1 | –

Second part, the compound before the results:

Row | Structure (SMILES) | IC50 [2] | inhibition at 10 µM [1]
10 | CCCCCOC(=O)c1ccc2nc3ccc(C(C)C)cc3c(=O)n2c1 | – | 10%
11 | CC(C)c1ccc2nc3ccc(C(=O)NCCN(C4CCCCC4)C4CCCCC4)cn3c(=O)c2c1 | 2000 nM | –
12 | CCN(CC)CCOC(=O)c1ccc2nc3ccc(C)cc3c(=O)n2c1 | – | 11%
13 | CCN(CC)CCNC(=O)c1ccc2nc3ccc(C(C)C)cn3c(=O)c2c1 | – | 6%
14 | CC(C)c1ccc2nc3ccc(C(=O)NCCN4CCC(Cc5ccccc5)CC4)cn3c(=O)c2c1 | 1000 nM | –
15 | CC(C)c1ccc2nc3ccc(C(=O)OCCN4CCCCC4)cn3c(=O)c2c1 | 6000 nM | –
16 | CCN(CC)CCOC(=O)c1ccc2nc3ccc(OC)cc3c(=O)n2c1 | – | 0%
17 | CC(C)c1ccc2nc3ccc(C(=O)NCCN(C)C)cn3c(=O)c2c1 | – | 42%
18 | CC(C)c1ccc2nc3ccc(C(=O)NCCN4CCCCC4)cn3c(=O)c2c1 | – | 15%
19 | CC(C)c1ccc2nc3ccc(C(=O)NCCN4CCN(C)CC4)cn3c(=O)c2c1 | – | 34%
20 | CC(C)c1ccc2nc3ccc(C(=O)NCCN4CCN(C(c5ccccc5)c5ccccc5)CC4)cn3c(=O)c2c1 | 1000 nM | –
21 | CCN(CC)CCOC(=O)c1ccc2nc3ccc(C(C)C)cn3c(=O)c2c1 | – | 5%
22 | CC(C)c1ccc2nc3ccc(C(=O)NCCN(C(C)C)C(C)C)cn3c(=O)c2c1 | 1000 nM | –
23 | CCN(CC)CCNC(=O)c1ccc2nc3ccc(C(C)C)cc3c(=O)n2c1 | 5000 nM | –
24 | CCN(CC)CCCNC(=O)c1ccc2nc3ccc(C(C)C)cc3c(=O)n2c1 | – | 37%
25 | CCN(CC)CCOC(=O)c1ccc2nc3ccc(SC)cc3c(=O)n2c1 | – | 0%
26 | CCN(CC)CCOC(=O)c1ccc2nc3ccc(OC(C)C)cc3c(=O)n2c1 | – | 17%
27 | CC(C)c1ccc2nc3ccc(C(=O)NCCN4C(C)(C)CCCC4(C)C)cn3c(=O)c2c1 | 1000 nM | –
28 | CC(C)c1ccc2nc3ccc(C(=O)NCCN(c4ccccc4)c4ccccc4)cn3c(=O)c2c1 | 10000 nM | –
